Measured values taken from the M2OR odorant receptor database.

Each molecule was assayed on T1, O4A47. Conditions: stereoisomer not certain.
T1 sequence (whole entry): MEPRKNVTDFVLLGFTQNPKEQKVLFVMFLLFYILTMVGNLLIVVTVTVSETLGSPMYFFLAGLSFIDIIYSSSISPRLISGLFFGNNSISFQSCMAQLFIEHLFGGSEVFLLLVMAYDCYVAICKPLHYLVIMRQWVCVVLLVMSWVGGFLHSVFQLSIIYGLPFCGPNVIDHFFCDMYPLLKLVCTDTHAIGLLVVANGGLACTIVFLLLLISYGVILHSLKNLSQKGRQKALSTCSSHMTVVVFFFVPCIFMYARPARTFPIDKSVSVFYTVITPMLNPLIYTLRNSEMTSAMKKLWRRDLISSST
Method in brief: (§1)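 Each receptor–molecule pair is labelled responsive or non-responsive (inactive) according to whether the original authors judged the measured signal statistically different from baseline. The data were taken from the main text and supplementary material of published papers and checked for typos and inconsistencies. Assay methods differed by source, with transient luciferase assays in mammalian cell lines being common.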
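Note: active if original authors judged signal statistically different from baseline.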

Odorant receptor agonist call, inactive:
CCCCCCC=CCCC=O
CC1=NC(C)C(C)S1 (stereo not drawn)
CC1=C(O)C(=O)OC1C (stereo not drawn)
CCCC(S)CCOC(C)=O (stereo not drawn)
CC1=C(O)C(=O)C(C)O1 (stereo not drawn)
CCC1OC(C)=C(O)C1=O (stereo not drawn)
CCC1OC(=O)C(O)=C1C (stereo not drawn)
Cc1cnc(C)c(C)n1

These molecules were tested on O4C46 S240F C252Y K288R. Conditions: stereoisomer not certain.
Method in brief: as §1

Odorant receptor agonist call, inactive:
CCCCCCC=CCCC=O
CC1=NC(C)C(C)S1 (stereo not drawn)
CC1=C(O)C(=O)OC1C (stereo not drawn)
CCCC(S)CCOC(C)=O (stereo not drawn)
CC1=C(O)C(=O)C(C)O1 (stereo not drawn)
CCC1OC(C)=C(O)C1=O (stereo not drawn)
CCC1OC(=O)C(O)=C1C (stereo not drawn)
Cc1cnc(C)c(C)n1

These molecules were tested on T2, O4F15 A272T. Conditions: stereoisomer not certain.
T2 sequence (whole entry): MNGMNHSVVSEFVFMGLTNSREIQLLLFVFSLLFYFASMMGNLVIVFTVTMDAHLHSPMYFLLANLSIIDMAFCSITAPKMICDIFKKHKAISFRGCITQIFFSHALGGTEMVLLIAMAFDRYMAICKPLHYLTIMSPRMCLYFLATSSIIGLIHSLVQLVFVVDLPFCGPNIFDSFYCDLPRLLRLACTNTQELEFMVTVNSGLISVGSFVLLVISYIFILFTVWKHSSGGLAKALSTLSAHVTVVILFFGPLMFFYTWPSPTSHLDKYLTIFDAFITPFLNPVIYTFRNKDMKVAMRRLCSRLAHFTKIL
Method in brief: as §1

Odorant receptor agonist call, inactive:
CC1=NC(C)C(C)S1 (stereo not drawn)
CC1=C(O)C(=O)OC1C (stereo not drawn)
CCCC(S)CCOC(C)=O (stereo not drawn)
CC1=C(O)C(=O)C(C)O1 (stereo not drawn)
CCC1OC(C)=C(O)C1=O (stereo not drawn)
CCC1OC(=O)C(O)=C1C (stereo not drawn)
Cc1cnc(C)c(C)n1
